From PubChem
HTR1A agonist = agonists of human 5-HT1a serotonin receptor; 0.56% of 65,000 active; AID 567; activation, % at 10 µM; CHO 5-HT1a Ga15 NFAT-bla reporter, FRET ratio; 0% basal, 100% maximal reference agonist; P08908;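 active means activation above the screen-wide mean activation plus 3 SD, cut at about 19% in these data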;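 further: 0% = DMSO wells and 100% = 5-CT at EC100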
Target sequence (P08908 whole entry, looked up): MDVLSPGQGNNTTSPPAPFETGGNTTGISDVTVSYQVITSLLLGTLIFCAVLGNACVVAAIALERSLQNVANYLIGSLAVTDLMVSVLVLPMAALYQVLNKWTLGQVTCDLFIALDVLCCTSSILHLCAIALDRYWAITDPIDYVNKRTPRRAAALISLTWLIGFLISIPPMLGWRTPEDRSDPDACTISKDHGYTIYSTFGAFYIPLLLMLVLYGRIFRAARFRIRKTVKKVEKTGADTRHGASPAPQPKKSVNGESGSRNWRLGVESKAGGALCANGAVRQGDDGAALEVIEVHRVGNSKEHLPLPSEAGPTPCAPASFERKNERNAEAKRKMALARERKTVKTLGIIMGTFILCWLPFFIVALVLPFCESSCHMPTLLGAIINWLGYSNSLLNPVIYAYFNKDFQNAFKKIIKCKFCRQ
HTR1E antagonist = 5-HT1E (human) receptor antagonism. 0.99% of 65,000 active. P28566. CHO 5-HT1E Ga15 NFAT-bla reporter, FRET, antagonist. inhibition, % at 6 µM;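 active means inhibition above a set limit, the mean inhibition across every tested compound plus 3 SD, cut at about 29% in these data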;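 further: signal is the 460 over 535 nm emission ratio of beta-lactamase substrate; 0% = agonist plus DMSO wells and 100% = wells without agonist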
SKBR3 24h inh = SK-BR-3 proliferation inhibitors; SK-BR-3 viability, CellTiter-Glo ATP luminescence, 24 h; stronger effect = lower value; viability, % at 10 µM; 0.47% of 41,000 active; AID 847;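 active means viability at or below the median of all test compounds minus 3 SD, in both replicates if run twice, cut at about 45% in these data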;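 further: 100% = median untreated cell wells and 0% = median positive control drug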
HEK293 NFkB inh = inhibitors of the PMA/ionomycin-induced NF-kB reporter in HEK293 cells | AID 465 | HEK-293 NF-kB luciferase reporter, luminescence | inhibition, % at 3 µM | 0.21% of 62,000 active;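 active means inhibition above the mean of all tested compounds plus 3 SD, cut at about 40% in these data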;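 further: 0% = stimulated DMSO wells and 100% = 10 µM reference inhibitor 5653914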
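Material: HEK-293 cells with stable firefly luciferase reporter driven by four HIV NF-kB elements / Also added: PMA plus ionomycin mix as NF-kB-activating stimulus / Compound dosing: 3 µM once, 0.30% DMSO / Times: 1 h pretreatment, 16 h stimulation, 37 °C / Signal: luminescence / Evaluation: per-plate % inhibition versus controls / Benchmarks: DMSO and 10 µM reference inhibitor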
5-HT1A blocker = antagonists of human 5-HT1a serotonin receptor; P08908; CHO 5-HT1a Ga15 NFAT-bla reporter, antagonist mode; inhibition, % at 10 µM; 0.68% of 62,000 active; AID 612;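 active means inhibition above the mean of all tested compounds plus 3 SD, cut at about 43% in these data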;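 further: receptor stimulated by 5-CT agonist at 100 nM near EC80; beta-lactamase reporter measured by ratiometric fluorescence of a cleavable substrate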
HTR1E agonist = activates the human 5-HT1E serotonin receptor. P28566. CHO 5-HT1E Ga15 NFAT-bla reporter, FRET; 0% DMSO wells, 100% control agonist wells. activation, % at 6 µM. 0.69% of 65,000 active. AID 574;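 active means activation above a set limit, the screen-wide mean activation plus 3 SD, cut at about 8.5% in these data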;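 further: 100% = positive control agonist at 1 µM giving full maximal response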
* marks the source's active call; other numbers are inactive results; · = no result shown. Most compounds without a hit are left out; they make up all but 2.9% or so of the library.

SMILES | HTR1A agonist | HTR1E antagonist | SKBR3 24h inh | HEK293 NFkB inh | 5-HT1A blocker | HTR1E agonist
CCCc1cc(=O)n2[nH]c(Cc3ccccc3)nc2n1 | -0.7 | -1.5 | 103.2 | 8.5 | -2.0 | 0.5
O=C1CN(C(=O)COC(=O)c2ccccc2NC(=O)c2ccco2)c2ccccc2N1 | -1.9 | 9.7 | · | 9.0 | 13.0 | 0.1
COc1ccccc1N1CCN(C(=O)C2c3ccccc3Oc3ccccc32)CC1 | -2.8 | 42.3* | 78.9 | 20.5 | 54.8* | -0.6
O=C1CC(N2CCN(c3nc4ccccc4s3)CC2)C(=O)N1c1ccc(F)cc1 (stereo not drawn) | 1.4 | -8.2 | 95.2 | 17.6 | -7.7 | 0.3
Cc1nc(NCCNC(=O)c2ccco2)c2c(C)c(C)sc2n1 | -0.9 | 31.7* | 61.9 | 4.5 | -4.2 | -0.5
C/C=C/COC(=O)c1[nH]c2c(c1C)C(=O)CC(c1ccco1)C2 (stereo not drawn) | -3.0 | 77.9* | · | 28.8 | 63.8* | -0.5
Cc1c(C(=O)OCC(C)C)[nH]c2c1C(=O)CC(c1ccco1)C2 (stereo not drawn) | -3.2 | 68.6* | · | 36.5 | 53.0* | 0.3
CCOC(=O)C(C)Oc1ccc(C2NC(=O)NC(C)=C2C(=O)Nc2ccccc2C)cc1 (stereo not drawn) | -0.2 | -0.5 | 113.6 | -1.0 | 9.3 | -0.3
COc1ccc(C(=O)N2c3cc4c(cc3C(C)=CC2(C)C)OCO4)cc1 | -1.3 | 4.9 | 92.7 | 20.1 | 53.9* | -0.9
C/C=C/COC(=O)c1[nH]c2c(c1C)C(=O)CC(c1ccc(N(C)C)cc1)C2 (stereo not drawn) | 1.5 | -7.8 | · | 10.4 | 25.4 | -0.3
CCN(CC)C(=O)CSc1ccccc1N | 19.9* | -7.9 | 101.3 | 1.8 | -4.8 | -0.6
COc1cccc(C=Nc2cccnc2)c1O | -2.0 | -3.4 | · | 45.8* | -6.4 | 0.2
CCOc1cc(C(=O)CSc2nnc(CNc3ccc(Cl)cc3)o2)ccc1NC(=O)CC | -2.4 | 58.0* | 63.3 | 5.4 | 32.4 | 3.5
O=C(O)c1ccccc1S(=O)(=O)NCC(O)COc1ccc(Br)cc1 (stereo not drawn) | -3.1 | -1.2 | 113.6 | 0.5 | -2.6 | 0.3
CC1CC(C)CN(CC(=O)N2CCc3[nH]c4ccccc4c3C2)C1 (stereo not drawn) | -3.6 | 16.3 | 42.9* | 4.3 | 15.1 | -0.7
CCCCOc1ccccc1NC(=O)CSc1nnnn1C(C)(C)C | -2.2 | 3.6 | · | 2.4 | 4.0 | -0.1
COc1ccc(-c2nc3nc(C)cc(C)n3n2)cc1 | -1.9 | -2.7 | 81.3 | -5.4 | -19.8 | 0.6
Nc1c(C(=O)NCc2ccc3c(c2)OCO3)c2nc3ccccc3nc2n1CCCN1CCOCC1 | 37.4* | -7.3 | 107.0 | 15.5 | -14.8 | 13.0*
CCC(C)(C(=O)NC1CCCC1)N(Cc1cccs1)C(=O)Cc1cccs1 (stereo not drawn) | 0.4 | 8.1 | 65.8 | 22.9 | 59.2* | -1.4
NC(=O)CN1CCN(C(=O)Nc2ccccc2)CC1 | -2.6 | 1.3 | · | -0.8 | -6.2 | 0.4
O=C1c2ccccc2-c2ncnc3cccc1c23 | 2.3 | 3.6 | 114.2 | -2.0 | 0.4 | -0.6
CC1=C(C(=O)OCc2ccc3c(c2)OCO3)C(c2ccc(F)cc2)NC(=O)N1 (stereo not drawn) | -2.6 | 28.8* | 95.8 | 45.0* | 21.5 | -1.5
Fc1ccccc1/C=N/n1cnnc1 | 2.1 | -8.4 | 91.3 | · | · | -0.1
Cc1ccccc1N1C(=O)N(c2cccc(C(F)(F)F)c2)C2CS(=O)(=O)CC21 (stereo not drawn) | 1.1 | 1.1 | 92.3 | 17.6 | 4.8 | 0.0
Cn1c(-c2ccccc2)cc2c3no[n+]([O-])c3ccc21 | 2.4 | 34.1* | 88.1 | 17.8 | 44.5* | -0.2
SMILES | HTR1A agonist | HTR1E antagonist | SKBR3 24h inh | HEK293 NFkB inh | 5-HT1A blocker | HTR1E agonist
O=C(c1nc2n(n1)C(c1ccc(Cl)cc1)C=C(c1ccccc1)N2)N1CCOCC1 (stereo not drawn) | -1.7 | 42.0* | 90.6 | 7.4 | 28.3 | -0.7
CC1=C(C(=O)OCc2ccc3c(c2)OCO3)C(c2ccc(Cl)cc2)NC(=O)N1 (stereo not drawn) | -0.4 | 42.7* | 82.3 | 67.1* | 50.3* | 0.0
CCc1cccc(OCC(=O)Nc2ccc(S(=O)(=O)Nc3onc(C)c3C)cc2)c1 | -2.1 | -2.3 | · | -2.4 | 14.4 | -0.2
CC(C)(C)OC(=O)NCCc1nnc(SCc2ccccc2Cl)o1 | -1.4 | -2.5 | 76.9 | 6.0 | 4.0 | 1.0
c1ccc(-c2csc3nnc(SCc4ccc5c(c4)OCO5)n23)cc1 | -2.6 | 29.4* | · | 24.5 | 2.0 | 1.3
CCCn1c(NC(=O)c2ccc(Cl)c(S(=O)(=O)N3CCCC3)c2)nc2ccccc21 | 4.0 | -16.4 | · | 32.4 | 10.7 | 1.7
COC(=O)c1ccc(CSc2nc3ccccc3c(=O)n2-c2ccc(OC)c(OC)c2)o1 | 5.1 | 31.0* | · | 10.5 | 12.9 | -0.5
CCOC(=O)c1ccccc1NC(=O)c1cn(CC)c2nc(C)ccc2c1=O | -2.0 | -0.4 | · | 9.7 | -3.0 | 0.4
COc1ccc(C)cc1-n1nnnc1SCC1CCCCO1 (stereo not drawn) | -0.5 | 2.3 | · | 14.7 | -7.3 | 0.0
Cc1ccc(C)c(-n2nnnc2Sc2nnnn2-c2ccccc2)c1 | -0.6 | 24.9 | · | 15.8 | 45.8* | -0.9
O=C(O)C1CCCN1S(=O)(=O)c1ccc(Cl)c(Cl)c1 (stereo not drawn) | -0.6 | -0.6 | 86.6 | 5.1 | 10.1 | 44.2*
O=C(Nc1ccccc1)N1CCN(c2nc3ccccc3s2)CC1 | 2.2 | -13.6 | 63.7 | 9.6 | -18.9 | 11.9*
Cc1c(C(=O)OC2CCCC2)[nH]c2c1C(=O)CC(c1ccco1)C2 (stereo not drawn) | 0.2 | 84.8* | · | 25.7 | 61.8* | -0.9
CCOC(=O)CNC(=O)Cn1cnc2sc(C)c(S(=O)(=O)N3CCC(C)CC3)c2c1=O | 60.0* | -3.5 | 86.2 | 9.0 | -10.8 | 0.9
c1ccc(Cn2nnnc2C(c2cccs2)N2CCc3ccccc3C2)cc1 (stereo not drawn) | -0.4 | 13.1 | 99.3 | 10.6 | 52.5* | -0.6
COCCn1c(SCc2ccc(C(=O)OC)o2)nc2ccccc2c1=O | -1.0 | 21.2 | · | 20.5 | 23.5 | -1.4
COC(=O)c1[nH]c2c(c1C)C(=O)CC(c1ccccc1)C2 (stereo not drawn) | -0.7 | 68.1* | 84.4 | 44.5* | 54.8* | -1.9
C=CCN(C(=O)CCC(=O)O)C1CC(=O)N(c2ccc(OCCC)cc2)C1=O (stereo not drawn) | -1.0 | -16.3 | 97.9 | · | · | 0.3
N#Cc1nc(-c2cccs2)oc1N1CCN(Cc2ccccc2)CC1 | 0.0 | -2.4 | 90.0 | 1.4 | -4.1 | 0.1
CCS(=O)(=O)C(=C(Nc1ccc(OC)cc1)Nc1ccc(OC)cc1)S(=O)(=O)CC | · | · | 100.0 | · | · | ·
COc1ccc(-c2cc(C(=O)NCCN3CCOCC3)c3ccccc3n2)c(OC)c1 | · | · | 82.5 | · | · | ·
